# Measurements: ChEMBL document CHEMBL1921722, “In vitro and in vivo evaluation of select kahalalide F analogs with antitumor and antifungal activities” (Bioorg Med Chem, 2011)
# How the values were obtained:
# SK-OV-3 [1] = assay: Cytotoxicity against human SKOV3 cells by sulforhodamine B assay; type: functional
# In short: (§1)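 NCI Developmental Therapeutics Program 60-cell-line human tumor panel screen, run at NCI. A single-concentration pre-screen was followed by a five-concentration dose-response in 10-fold steps. GI50 is the concentration that reduces growth of treated cells to half that of untreated control cells. TGI is the concentration that completely halts growth.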
# A498 = assay: Cytotoxicity against human A498 cells by sulforhodamine B assay; type: functional
# In short: (§2)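 Run at NCI in the DTP 60-cell-line human tumor panel by standard procedure. Compounds were first screened at a single concentration, then tested at five tenfold-spaced concentrations. GI50 is the concentration reducing treated-cell growth to half that of untreated controls; TGI is the concentration completely halting growth.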
# UO-31 = assay: Cytotoxicity against human UO31 cells by sulforhodamine B assay; type: functional; in short: as §1
# PC-3 = assay: Cytotoxicity against human PC3 cells by sulforhodamine B assay; type: functional; in short: as §1
# SNB-75 = assay: Cytotoxicity against human SNB75 cells assessed as cell growth at 8 nM by sulforhodamine B assay relative to control; type: functional; conditions: read-out: Activity
# U-251 [2] = assay: Cytotoxicity against human U251 cells assessed as cell growth at 8 nM by sulforhodamine B assay relative to control; type: functional; conditions: read-out: Activity
# Cryptococcus neoformans = assay: Antimicrobial activity against Cryptococcus neoformans ATCC 90113 by CLSI method; type: functional, organism-based
# BT-549 [3] = assay: Cytotoxicity against human BT549 cells by sulforhodamine B assay; type: functional; in short: as §2
# Mus musculus = assay: Acute toxicity in athymic nude mouse assessed as mortality at 12.5 mg/kg, […]; type: organism-based; set-up: dose 12.5 mg/kg, route intraperitoneal; conditions: in vivo, ip, 576 h
# NCI-H226 [4] = assay: Cytotoxicity against human NCI-H226 cells by sulforhodamine B assay; type: functional; in short: as §1
# A549 [5] = assay: Cytotoxicity against human A549 cells assessed as cell growth at 8 nM by sulforhodamine B assay relative to control; type: functional; conditions: read-out: Activity; in short: as §2
# ACHN = assay: Cytotoxicity against human ACHN cells assessed as cell growth at 8 nM by sulforhodamine B assay relative to control; type: functional; conditions: read-out: Activity; in short: as §2
# SN12C = assay: Cytotoxicity against human SN12C cells assessed as cell growth at 8 nM by sulforhodamine B assay relative to control; type: functional; conditions: read-out: Activity
# BT-549 [6] = assay: Cytotoxicity against human BT549 cells assessed as cell growth at 8 nM by sulforhodamine B assay relative to control; type: functional; conditions: read-out: Activity; in short: as §2
# T47D = assay: Cytotoxicity against human T47D cells assessed as cell growth at 8 nM by sulforhodamine B assay relative to control; type: functional; conditions: read-out: Activity
# NCI-H226 [7] = assay: Cytotoxicity against human NCI-H226 cells assessed as cell growth at 80 nM by sulforhodamine B assay relative to control; type: functional; conditions: read-out: Activity
# NCI-H460 = assay: Cytotoxicity against human NCI-H460 cells assessed as cell growth at 80 nM by sulforhodamine B assay relative to control; type: functional; conditions: read-out: Activity
# IGROV-1 [8] = assay: Cytotoxicity against human IGROV1 cells assessed as cell growth at 80 nM by sulforhodamine B assay relative to control; type: functional; conditions: read-out: Activity
# SK-OV-3 [9] = assay: Cytotoxicity against human SKOV3 cells assessed as cell growth at 80 nM by sulforhodamine B assay relative to control; type: functional; conditions: read-out: Activity
# MCF7 = assay: Cytotoxicity against human MCF7 cells assessed as cell growth at 80 nM by sulforhodamine B assay relative to control; type: functional; conditions: read-out: Activity
# BT-549 [10] = assay: Cytotoxicity against human BT549 cells assessed as cell growth at 80 nM by sulforhodamine B assay relative to control; type: functional; conditions: read-out: Activity; in short: as §2
# NCI-H23 [11] = assay: Cytotoxicity against human NCI-H23 cells assessed as cell growth at 800 nM by sulforhodamine B assay relative to control; type: functional; conditions: read-out: Activity
# LOX IMVI = assay: Cytotoxicity against human LOXIMVI cells assessed as cell growth at 800 nM by sulforhodamine B assay relative to control; type: functional; conditions: read-out: Activity
# OVCAR-8 = assay: Cytotoxicity against human OVCAR8 cells assessed as cell growth at 800 nM by sulforhodamine B assay relative to control; type: functional; conditions: read-out: Activity
# K562 = assay: Cytotoxicity against human K562 cells assessed as cell growth at 8 uM by sulforhodamine B assay relative to control; type: functional; conditions: read-out: Activity
# RPMI-8226 [12] = assay: Cytotoxicity against human RPMI8226 cells assessed as cell growth at 8 uM by sulforhodamine B assay relative to control; type: functional; conditions: read-out: Activity
# U-251 [13] = assay: Cytotoxicity against human U251 cells assessed as cell growth at 8 uM by sulforhodamine B assay relative to control; type: functional; conditions: read-out: Activity
# IGROV-1 [14] = assay: Cytotoxicity against human IGROV1 cells assessed as cell growth at 8 uM by sulforhodamine B assay relative to control; type: functional; conditions: read-out: Activity
# A549 [15] = assay: Cytotoxicity against human A549 cells assessed as cell growth at 80 uM by sulforhodamine B assay relative to control; type: functional; conditions: read-out: Activity; in short: as §2
# NCI-H23 [16] = assay: Cytotoxicity against human NCI-H23 cells assessed as cell growth at 80 uM by sulforhodamine B assay relative to control; type: functional; conditions: read-out: Activity
# NCI-H322M [17] = assay: Cytotoxicity against human NCI-H322M cells assessed as cell growth at 80 uM by sulforhodamine B assay relative to control; type: functional; conditions: read-out: Activity
# HCT-15 = assay: Cytotoxicity against human HCT15 cells assessed as cell growth at 80 uM by sulforhodamine B assay relative to control; type: functional; conditions: read-out: Activity
# SK-MEL-2 = assay: Cytotoxicity against human SK-MEL-2 cells assessed as cell growth at 80 uM by sulforhodamine B assay relative to control; type: functional; conditions: read-out: Activity
# OVCAR-4 = assay: Cytotoxicity against human OVCAR4 cells assessed as cell growth at 80 uM by sulforhodamine B assay relative to control; type: functional; conditions: read-out: Activity
# RXF 393 = assay: Cytotoxicity against human RXF393 cells assessed as cell growth at 80 uM by sulforhodamine B assay relative to control; type: functional; conditions: read-out: Activity
# HL-60(TB) = assay: Cytotoxicity against human HL-60(TB) cells by sulforhodamine B assay; type: functional
# In short: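 NCI Developmental Therapeutics Program 60-cell-line human tumor panel, standard procedure. Single-concentration prescreen first; active compounds then tested at five concentrations. GI50 is the concentration reducing growth of treated cells to half that of untreated controls.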
# MOLT-4 = assay: Cytotoxicity against human MOLT4 cells by sulforhodamine B assay; type: functional; in short: as §1
# RPMI-8226 [18] = assay: Cytotoxicity against human RPMI8226 cells by sulforhodamine B assay; type: functional; in short: as §1
# NCI-H322M [19] = assay: Cytotoxicity against human NCI-H322M cells by sulforhodamine B assay; type: functional; in short: as §1
compound,measurement,setting,value
C/C=C1\NC(=O)[C@H](Cc2ccccc2)NC(=O)[C@@H](C(C)C)NC(=O)[C@@H]([C@@H](C)CC)NC(=O)[C@H](NC(=O)[C@H](NC(=O)[C@H](CCCNCc2ccc(F)c(C)c2)NC(=O)[C@H]2CCCN2C(=O)[C@H](NC(=O)[C@@H](NC(=O)[C@@H](NC(=O)[C@H](NC(=O)CCCC(C)C)C(C)C)[C@@H](C)O)C(C)C)C(C)C)[C@@H](C)CC)[C@@H](C)OC(=O)[C@H](C(C)C)NC1=O,LC50,SK-OV-3 [1],891 nM
same,GI50,SK-OV-3 [1]; read-out: GI50,173 nM
same,TGI,SK-OV-3 [1]; read-out: TGI,370 nM
same,GI50,SK-OV-3 [1]; read-out: pGI50 (converted),174 nM
same,TGI,SK-OV-3 [1]; read-out: pTGI (converted),372 nM
same,GI50,A498,1320 nM
same,LC50,A498,4470 nM
same,TGI,A498; read-out: pTGI (converted),2450 nM
same,GI50,UO-31,1320 nM
same,TGI,UO-31; read-out: pTGI (converted),2630 nM
same,LC50,PC-3,708 nM
same,GI50,PC-3; read-out: GI50,165 nM
same,TGI,PC-3; read-out: TGI,342 nM
same,GI50,PC-3; read-out: pGI50 (converted),166 nM
same,TGI,PC-3; read-out: pTGI (converted),339 nM
same,growth at 0.008 µM,SNB-75,112%
same,growth at 0.008 µM,U-251 [2],96%
same,IC50,Cryptococcus neoformans,950 nM
same,MFC,Cryptococcus neoformans,10 µM
same,MIC,Cryptococcus neoformans,5 µM
same,GI50,BT-549 [3],1230 nM
same,LC50,BT-549 [3],4570 nM
same,TGI,BT-549 [3]; read-out: pTGI (converted),2340 nM
same,Activity,Mus musculus,Non-toxic
same,GI50,NCI-H226 [4],1480 nM
same,TGI,NCI-H226 [4]; read-out: pTGI (converted),3020 nM
same,growth at 0.008 µM,A549 [5],100%
same,growth at 0.008 µM,ACHN,100%
same,growth at 0.008 µM,SN12C,89%
same,growth at 0.008 µM,BT-549 [6],106%
same,growth at 0.008 µM,T47D,104%
same,growth at 0.08 µM,NCI-H226 [7],109%
same,growth at 0.08 µM,NCI-H460,104%
same,growth at 0.08 µM,IGROV-1 [8],107%
same,growth at 0.08 µM,SK-OV-3 [9],105%
same,growth at 0.08 µM,MCF7,101%
same,growth at 0.08 µM,BT-549 [10],76%
same,growth at 0.8 µM,NCI-H23 [11],98%
same,growth at 0.8 µM,LOX IMVI,108%
same,growth at 0.8 µM,OVCAR-8,92%
same,growth at 8 µM,K562,-43%
same,growth at 8 µM,RPMI-8226 [12],-64%
same,growth at 8 µM,U-251 [13],-96%
same,growth at 8 µM,IGROV-1 [14],-75%
same,growth at 80 µM,A549 [15],1%
same,growth at 80 µM,NCI-H23 [16],-82%
same,growth at 80 µM,NCI-H322M [17],-94%
same,growth at 80 µM,HCT-15,-78%
same,growth at 80 µM,SK-MEL-2,-21%
same,growth at 80 µM,OVCAR-4,-20%
same,growth at 80 µM,RXF 393,-79%
same,GI50,HL-60(TB),1580 nM
same,TGI,HL-60(TB); read-out: pTGI (converted),3090 nM
same,GI50,MOLT-4,2140 nM
same,LC50,MOLT-4,> 75900 nM
same,GI50,RPMI-8226 [18]; read-out: GI50,885 nM
same,TGI,RPMI-8226 [18]; read-out: TGI,2260 nM
same,GI50,RPMI-8226 [18]; read-out: pGI50 (converted),891 nM
same,TGI,RPMI-8226 [18]; read-out: pTGI (converted),2240 nM
same,LC50,NCI-H322M [19],457 nM
same,GI50,NCI-H322M [19]; read-out: GI50,131 nM
same,TGI,NCI-H322M [19]; read-out: TGI,244 nM
same,GI50,NCI-H322M [19]; read-out: pGI50 (converted),132 nM
same,TGI,NCI-H322M [19]; read-out: pTGI (converted),245 nM
